Results published in the RNAGym collection of RNA variant scans (doi:10.1126/science.aae0568).
Variants at the floor of the assay were thinned out.

B1: tRNA (parent)
chain: GUUCCGUUGGCGUAAUGGUAACGCGUCUCCCUCCUAAGGAGAAGACUGCGGGUUCGAGUCCCGUACGGAACG

Variants of: B1
Assay: yeast fitness relative to wild type (ratio to wild type); higher = fitter; tRNA-Arg(CCU), competitive growth, 37 C, YPD
Procedure, shortened: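 Variants of the tRNA-Arg(CCU) gene were chemically synthesised with a 3% per-site mutation rate across 69 sites and placed at the native genomic locus in Saccharomyces cerevisiae. Six parallel replicates of the pooled strains were competed in YPD at 37°C for 24 hours, and gene amplicons from the start and end populations were read by 100-nucleotide paired-end sequencing. Darwinian fitness relative to wild type was derived from changes in genotype frequencies. Genotypes required ≥ 100 starting reads, and estimates < 0.5 were set to 0.5.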

Variant	yeast fitness
GUUCCGUUGGCCUAAUGGUAACGCGUCCCCCUCCUAAGGAGAAGACUGUGGGUUCGAGACCCGUACGGAACG [G12C U28C C49U U59A]	≤ 0.5
GUUCCGUUGGCCUAAUGGUAACGCGACUCCCUAGUAAGGAGAAGACUGCGGGUUCGAGUCCCGUACGGAACG [G12C U26A C33A C34G]	0.55
GUUCCGUUGGCCUAAUGGUAACGCGUCUCCCUCCUAAGGAGAAGACAGCGGGUUCGAGUCCCGUACGCAACG [G12C U47A G68C]	0.533
GUUCCGUUGGCCUAAUGGUAACGCGUCUCCCUCCGAAGGAGAAGACUGCGGGUUCGAAUCCCGUACAGAACG [G12C U35G G58A G67A]	0.706
GUUCCGUUGGCCUAAUGGUAACGCGUCACCCUCCUAGAGAGAAGUCUGCGGGUUCGAGUCCCGUACGGAGCG [G12C U28A A37G G38A A45U A70G]	≤ 0.5
GUUCCGUUGGCCUAAUGGGAACGCAUCUCCCUCCUAAGGAGAAGACUGUGGGUUCGAGACCCGAACGGAACG [G12C U19G G25A C49U U59A U64A]	≤ 0.5
GUUCCGUUGGCCUAAUGGUAACGCGCCUCCCUCCUAAGGAGAAGACUGCGGGUUCGAGUCCCGUACGGAACG [G12C U26C]	0.859
GUUCCGUUGGCUUAAUGGUAACGCGUCUCCCUCCUGAGGAGAAGACUGCGGGUUCGAGUCCCGUACGGUACG [G12U A36G A69U]	0.733
GUUCCGUUGGCCUAAUGGAAACGCGUGUCCCUCCUAAGGAGAACACUGCGGGUUCGAGUCCCGUACGGAACG [G12C U19A C27G G44C]	≤ 0.5
GUUCCGUUGGCCUAAUGGGAACGCAUCUCCCUCCUAAGGAGAAGACUGCGGGUUCGAGACCCGAACGGAACG [G12C U19G G25A U59A U64A]	0.623
GUUCCGUUGGCCUAAUGGUAACGCGUCGCCCUCCUAGGGAAAAGACUACGGGUUCGAGUCCCGUACCGAACG [G12C U28G A37G G41A G48A G67C]	≤ 0.5
GUUCCGUUGGCCUAAUGGUAACGCGUCACCCUCCUAAGGAGAAGACUGCGGGUUCACGUCCCGUACGGAACG [G12C U28A G56A A57C]	≤ 0.5
GUUCCGUUGGCCUAAUGGUAACGCGUCGCCCUCCUAGGGAAAAGACUACGGGUUCGAGUCCCGUUUGGAACG [G12C U28G A37G G41A G48A A65U C66U]	≤ 0.5
GUUCCGUUGGCCUAAUGGUAACGCGUCUCCCUCCCAGAGAGAAGUCUGCGGGUUCGAGUCCCGUACGGAGCG [G12C U35C A37G G38A A45U A70G]	≤ 0.5
GUUCCGUUGGCCUAAUGGUAACGCGUCGCCCUCCUAGGGAAAAGACUACGGGUUCGAGUCCCGUACGGAACG [G12C U28G A37G G41A G48A]	0.549
GUUCCGUUGGCCUAAUGGUAACGCGUCUCCCUCCAAAGGAGAAGACUGCGGGUUCGAGUCCCGUACGGAACG [G12C U35A]	0.774
GUUCCGUUGGCCUAAUGGUAACGCGUCUCCCUCCCAAGGAGAAGACUGCGGGUUCGAGUCCCGUACGGAACG [G12C U35C]	0.691
GUUCCGUUGGCCUAAUGGUAACGCGUCUCCCUCCGAAGGAGAAGACUGCGGGUUCGAGUCCCGUACGGAACG [G12C U35G]	0.677
GUUCCGUUGGCCUAAUGGUAACGCGUCCCCCUCCUAAGGAGAAGACUGCGGGUUCGAGACCCGUACGGAACG [G12C U28C U59A]	0.586

Variant	yeast fitness
GUUCCGUUGGCCUAAUGGUAACGCGUCUCCCUCCUAAGGAGAAGACUGCGGGUUCGAGUCCCGCACGGAACG [G12C U64C]	0.916
GUUCCGUUGGCCUAAUGGUAACGCGUCUCCCCCCUAAGGACAAGACUGCGGGUUCGGGUCCCGUACGGAACG [G12C U32C G41C A57G]	≤ 0.5
GUUCCGUUGGCCUAAUGGUAACGCGUCUCCCUCCUAAGGAGAAGACUGCGGGAUCGAGUCUAGUACGGAACG [G12C U53A C61U C62A]	≤ 0.5
GUUCCGUUGGCCUAAUGGUAACGCGUCUCCCUCCUAAGGAGAAGACUGCGGGUGCGAGUCCCGUACGGAACG [G12C U54G]	0.657
GUUCCGUUGGCCUAAUGGUAACGCGACUCCCUAGUAAGGAGAAGACUGCGGGUUCGAGUCCCGUACGGCACG [G12C U26A C33A C34G A69C]	≤ 0.5
GUUCCGUUGGCUUAAUGGUAACGCGUCUCCCUCCUAAGGAGAAGACUGCGGGUUCGAGUCCCGUACGGAACG [G12U]	1.04
GUUCCGUUGGCCUAAUGGUAACGCGUCUCCCUCCGAAGGAGAAGACUGCGGGUUCGAGUCCCGUACGGCACG [G12C U35G A69C]	0.571
GUUCCGUUGGCCUAAUGGUAACGCGUCACCCUCCUAAGGAGAAGACUGCGAGUUCGUGUCCUGUACGGAACG [G12C U28A G51A A57U C62U]	0.594
GUUCCGUUGGCCUAAUGGUAACGCGUCGCCCUCCUAAGGAGAAGACUGCGGGUUCGAGUCCCGUACGGAACG [G12C U28G]	0.696
GUUCCGUUGGCCUAAUGGUAACGCGUCUCCCGCCUAAGGAGAAGACUGCGGGUUCGAGUCCCGUACGGAACG [G12C U32G]	0.689
GUUCCGUUGGCCUAAUGGUAACGCGUCUCCCUCCUAAGGAGAAGACAGCGGGUUCGAGUCCCGUACGGAACG [G12C U47A]	0.596
GUUCCGUUGGCCUAAUGGUAACGCGUCUCCCUCCUAAGGAGAAGACGGCGGGUUCGAGUCCCGUACGGAACG [G12C U47G]	0.602
GUUCCGUUGGCCUAAUGGUAACGCGUCUCCCUCCAAAGGACAAGACUGCGGGUUCGAGUCCCGUACGGAACG [G12C U35A G41C]	≤ 0.5
GUUCCGUUGGCUUAGUGGUAACGCGUCUCCCUCCUAAGGAGAAGACUGCGGGUUCGAGUCCCGUACGGAACG [G12U A15G]	0.814
GUUCCGUUGGCCUAAUGGUAACGCGCCUCCCUCCUAAGGAGACGACUGCGGGUCCGAGUCCCGUACGGAACG [G12C U26C A43C U54C]	≤ 0.5
GUUCCGUUGGCUUAAUGGUAACGCGUCUCCCUCCUGAGGAGAAGACUGCGGGUUCGAGUCCCGUCCGGAACG [G12U A36G A65C]	0.561
GUUCCGUUGGCCUAAUGGUAACGCGUCUCCCUCCUAAGGAGAAGACUGCGGGCUCGAGUGCCUUACGGAACG [G12C U53C C60G G63U]	0.691
GUUCCGUUGGCCUAAUGGAAACGCGUGUCCCUCCUAAGGAGAAGACUGGGGGUUCGAGUCUCGUACGGAACG [G12C U19A C27G C49G C61U]	≤ 0.5
GUUCCGUUGGCCUAAUGGUAACGCGCCUCCCUCCUAAGGAGACGACUGCGGGUUCGAGUCCCGUACGGAACG [G12C U26C A43C]	0.741
